Measurements: paper PMC11651071 (International Journal of Nanomedicine, 2024)

Tests used:
Hela cells [1] = test: Cell apoptosis detection; format: cell-based; conditions: 24 h
Hela cells [2] = test: Cell cycle assay; format: cell-based; conditions: 24 h
How it was run: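 HeLa cells (DMEM, 10% FBS) were seeded at 5.5×10^5 cells/well in 6-well plates and treated in DMEM for 24 h. Collected cells were fixed by dropwise 70% ethanol and held at −20°C for 24 h. They were washed twice in chilled PBS, stained with PI buffer for 30 min at room temperature in the dark, and analysed by flow cytometry. Mean ± SD, ≥3 independent experiments.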

[3] = system: Hela cells xenograft tumor; test: In vivo anti-tumor effect, subcutaneous xenograft model using Hela cells; set-up: species or system nude mice; conditions: for Body weight of nude mice during treatment: CU, CA7, CA7-LP 50 mg/kg, DDP-INJ 3.5 mg/kg, i.p. every 2 days for 14 days; for Tumor cell infiltration in kidneys and livers (H&E): after treatment
How it was run: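 Female BALB/c immunodeficient mice (4 w, 15–16 g) received 3.5×10^7 HeLa cells in 100 µL PBS s.c. near the right scapula. At ~100 mm³, mice were randomised into five groups (n = 5): saline, test articles at 50 mg/kg, or cisplatin injection at 3.5 mg/kg. Dosing was i.p. every 2 days for 14 days. Tumour volume (V = 1/2·ab²) and body weight were tracked; tumours were then weighed and organs formalin-fixed for H&E, with tumour Ki67 immunohistochemistry.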

Hela cells [4] = test: Cell viability assay; format: cell-based; conditions: 24 h
How it was run: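 MTT assay: HeLa cells at 4.5×10^3 cells/well were allowed to adhere for 24 h, then exposed to gradient concentrations for 24, 48 or 72 h, with 0.1% DMSO as negative control. MTT was added for 3.5 h at 37°C, and formazan was dissolved in DMSO and read at 490 nm. Inhibition rate = [1 − (ODsample − ODblank)/(ODcontrol − ODblank)] × 100%. Mean ± SD, ≥3 independent experiments.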

Hela cells [5] = test: Wound healing assay; format: cell-based; conditions: 24 h, serum-free DMEM
How it was run: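 Scratch assay: a confluent HeLa monolayer (9×10^5 cells/well, 6-well plates) was scraped with a 200 µL pipette tip and washed twice with PBS. Treatments were added in serum-free DMEM and plates kept at 37°C, 5% CO2. Wound closure was imaged by microscope at 0 and 24 h.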

[6] = 50 mg/kg intraperitoneally every 2 days for 14 days

Compound: N.N.[Cl][Pt][Cl] [DDP-INJ, Cisplatin]
- Total apoptosis rate (Hela cells [1]; 2.5 μM): 11.57 ± 1.16%
- Total apoptosis rate (Hela cells [1]; 5 μM): 23.73 ± 2.30%
- Total apoptosis rate (Hela cells [1]; 10 μM): 32.17 ± 3.68%
- Change of cell cycle distribution (Hela cells [2]): increase in the S phase and a decrease in G2/M phase
- Body weight of nude mice during treatment [3]: notable decrease in body weight
- Mortality of nude mice ([3]; DDP-INJ 3.5 mg/kg i.p., as the number of administrations increased): some mice dying
- Tumor cell infiltration in kidneys and livers (H&E) [3]: absent

Compound: COc1cc(/C=C/C(=O)CC(=O)/C=C/c2ccc(O)c(OC)c2)ccc1O [CU, Curcumin]
- Maximum inhibition rate (Hela cells [4]): 5.77 ± 2.40%
- Migration rate (Hela cells [5]): 42.12 ± 3.06%
- Total apoptosis rate (Hela cells [1]; 2.5 μM): 7.29 ± 1.64%
- Total apoptosis rate (Hela cells [1]; 5 μM): 11.64 ± 3.19%
- Total apoptosis rate (Hela cells [1]; 10 μM): 17.60 ± 3.39%
- Proportion of the G2/M phase (Hela cells [2]; 2.5 μM): 17.84 ± 1.07%
- Proportion of the G2/M phase (Hela cells [2]; 5 μM): 20.46 ± 2.44%
- Proportion of the G2/M phase (Hela cells [2]; 10 μM): 22.78 ± 3.60%
- Tumor inhibition rate [3, 6]: 28.58 ± 8.04%
- Tumor weight [3, 6]: 0.49 ± 0.06 g
- Body weight of nude mice during treatment [3]: remained stable
- Tumor cell infiltration in kidneys and livers (H&E) [3]: present in small amounts
